Assay outcomes: PubChem, The Scripps Research Institute Molecular Screening Center
Only some compounds are listed: those with a hit (about 1.8% of all), similar ones and a draw of the others.
M4 ag: agonists of human muscarinic M4 receptor (CHRM4) | CHO-K1 hM4/Gqi5, Fluo-8 calcium fluorescence; vehicle 0%, full acetylcholine response 100% | activation, % at 3 µM | actives 0.14% (n = 360,000) | AID 624127;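 active = activation above the run mean over all test wells plus 3 SD, cut at about 32% in these data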;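 also: peak over basal fluorescence ratio per well then scaled between controls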
Target sequence (P08173 whole entry, looked up): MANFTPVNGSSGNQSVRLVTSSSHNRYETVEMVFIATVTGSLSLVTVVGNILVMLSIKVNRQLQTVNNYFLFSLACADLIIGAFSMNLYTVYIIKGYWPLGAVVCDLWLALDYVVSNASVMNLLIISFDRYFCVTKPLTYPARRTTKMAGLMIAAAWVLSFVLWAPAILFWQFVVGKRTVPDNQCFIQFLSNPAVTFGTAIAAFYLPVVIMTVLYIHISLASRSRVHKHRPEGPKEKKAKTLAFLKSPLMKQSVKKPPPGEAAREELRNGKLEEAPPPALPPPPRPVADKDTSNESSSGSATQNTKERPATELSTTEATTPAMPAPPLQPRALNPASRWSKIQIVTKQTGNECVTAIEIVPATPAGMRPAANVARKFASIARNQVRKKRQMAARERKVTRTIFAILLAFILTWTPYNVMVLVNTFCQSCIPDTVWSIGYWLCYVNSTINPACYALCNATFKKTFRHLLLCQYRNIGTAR
CHRM5 agonist: CHRM5 agonism in calcium assay | P08912 | CHO-K1 hM5 cells, Fluo-8 calcium fluorescence; 0% DMSO wells, 100% maximal acetylcholine response | activation, % at 3 µM | actives 0.19% (n = 360,000) | AID 624037;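 active = activation above the run's mean over test compounds plus 3 SD, cut at about 23% in these data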;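 also: signal is peak over basal fluorescence ratio across the kinetic read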
CHRM4 antagonist: blocks acetylcholine activation of human M4 receptor; inhibition, % at 3 µM; CHO-hM4 cells, ACh EC80, Fluo-8 calcium fluorescence; P08173; AID 624125; actives 0.73% (n = 360,000);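 active = inhibition above its plate's cutoff, the mean inhibition of sample wells plus 3 SD, cut at about 27% in these data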
CHRM4 PAM: CHRM4 positive allosteric modulation; actives 0.4% (n = 360,000); activation, % at 3 µM; CHO-K1 hM4/Gqi5, Fluo-8 calcium fluorescence, ACh EC20; 0% = ACh EC20, 100% = maximal ACh;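 active = activation above its plate's cutoff, the mean activation of sample wells plus 3 SD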
CHRM5 antagonist: antagonists of human muscarinic M5 receptor (CHRM5); P08912; CHO-hM5 cells, Fluo-8 calcium fluorescence, ACh EC80; inhibition, % at 3 µM; actives 0.59% (n = 360,000); AID 624040;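 active = inhibition above a per-plate cutoff, the mean of that plate's test compounds plus 3 SD, cut at about 27% in these data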
M5 PAM: potentiates acetylcholine response at human M5 receptor. AID 624038. activation, % at 3 µM. P08912. actives 0.3% (n = 360,000). CHO-K1 hM5, Fluo-8 calcium, ACh EC20 PAM; 0% = ACh EC20, 100% = ACh EC100;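 active = activation above the run cutoff, the mean activation of all test compounds plus 3 SD, cut at about 18% in these data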
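system = human M5 receptor in CHO-K1 cells | compound = one concentration, 3 µM final (nominal) | schedule = Post-acetylcholine fluorescence recording 140 s | signal = Fluo-8 calcium dye fluorescence, kinetic read | benchmarks = low control EC20 acetylcholine (0%), high control EC100 acetylcholine (100%) | repeats = singlicate, one well per test compound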
A number is an active result; – = inactive.

SMILES	M4 ag	CHRM5 agonist	CHRM4 antagonist	CHRM4 PAM	CHRM5 antagonist	M5 PAM
Cc1ccc(NC(=O)c2ccc(=O)[nH]c2)cc1S(=O)(=O)N1CCCCCC1	–	–	–	–	–	–
COC(=O)c1c(C)oc2ccc(N(C(=O)c3ccncc3)S(=O)(=O)c3ccc4ccccc4c3)cc12	–	–	33	–	–	–
O=C(N/C(=C/c1cccc(Br)c1)C(=O)N1CCOCC1)c1ccco1	–	–	–	–	–	–
CCOc1ccc(N/C(N)=N/c2nc(C)cc(C)n2)cc1	50	–	50	–	39	–
O=C(CN1C(=O)c2ccccc2S1(=O)=O)c1ccc2c(c1)OCCO2	–	–	–	–	–	21
CN(C)C(C)(C)C#CCC(c1ccccc1)c1ccccc1	–	–	38	–	46	–
COc1ccccc1N1C(=O)C2C3C=CC(CC3)C2C1=O (stereo not given)	–	–	–	–	–	–
O=C1C2C3C=CC(CC3)C2C(=O)N1c1ccccc1 (stereo not given)	–	–	–	–	–	–
Cc1cc(C)c2c3c(sc2n1)C(=O)N(c1ccccc1)CC(=O)N3	–	–	31.7	–	–	–
CCN(C(=O)C1CCN(c2nc(-c3ccc(OC)cc3)no2)CC1)c1ccc(OC)cc1	–	–	–	–	28	–
Cc1cc(/C=C2\C(=N)N3N=C(S(C)(=O)=O)SC3=NC2=O)c(C)n1Cc1ccccc1	–	–	–	–	–	–
CS(=O)(=O)N1CC2CCCN2c2ccc(C(F)(F)F)cc21 (stereo not given)	–	–	–	–	–	–
Cc1cc(F)ccc1-c1cc(C(=O)NCc2ccc(C(F)(F)F)cc2)[nH]n1	–	32.8	–	–	–	–
CC(=O)Nc1ccc(N/C(N)=N/c2nc(C)cc(C)n2)cc1	–	–	–	–	–	–
CCOC(=O)C1CCCN(C(=O)c2cccc3ccccc23)C1 (stereo not given)	–	–	–	–	–	–
CCC(CC)c1nnc(NC(=O)CCc2ccc(OC)cc2)s1	–	–	–	–	–	–
Cc1ccc(C(=O)Cn2c(C)cc(C)c(C#N)c2=O)cc1	–	–	–	–	–	29.2
NC(=O)CC(NC(=O)Cc1cccc2ccccc12)c1ccc(NCc2ccc(F)c(F)c2)c([N+](=O)[O-])c1 (stereo not given)	–	–	–	24	–	–
CC(=O)Nc1ccc(-c2csc(Nc3cc(C)ccn3)n2)cc1	–	–	–	–	–	–
COc1cc(C(=O)Nc2scc(-c3ccc(C)cc3)c2C(=O)O)cc(OC)c1OC	–	–	62.5	–	–	–
Nc1ncnc2c1ncn2[C@@H]1O[C@H](CNCc2ccc(OCC(=O)Nc3nccs3)cc2)[C@@H](O)[C@H]1O	–	–	–	–	–	–
O=C(c1ccccc1)c1ccc2ccccc2c1	–	–	–	–	–	–
COC(=O)CCC(=O)NC(=S)Nc1ccc(S(=O)(=O)N2CCCC2)cc1	–	–	–	–	–	–
CCN(CC)C(=O)c1[nH]cnc1C(=O)Nc1ccccc1F	–	–	–	–	–	–
S=C(NCCCN1CCOCC1)N(Cc1ccccc1)Cc1ccccc1	–	–	–	–	30.5	–
SMILES	M4 ag	CHRM5 agonist	CHRM4 antagonist	CHRM4 PAM	CHRM5 antagonist	M5 PAM
N#Cc1c(Cl)nc(N/N=C/c2ccccc2)c(Cl)c1Cl	–	–	–	–	–	–
Cc1cc(NC(=O)COC(=O)c2cc(S(=O)(=O)N(C)C)ccc2Cl)no1	–	–	–	–	–	–
COc1ccccc1-n1c(-c2ccccc2)c[n+]2c1CCc1ccccc1-2	–	–	34	–	31	–
CC(=O)COc1ccccc1OC(=O)c1ccco1	–	–	–	–	–	–
COc1ccc(CCNc2ccc(C(CC(N)=O)NC(=O)c3cc(C)cc(C)c3)cc2[N+](=O)[O-])cc1 (stereo not given)	–	–	–	–	–	–
Cc1nc(N)c(C#N)c(-c2ccccc2Cl)c1C	–	–	–	29	–	–
Cc1ccc(NC2=NCC(=O)N2Cc2ccc3c(c2)OCO3)c(C)c1	–	–	–	–	–	–
CCN(CC)CC#CCC(O)(c1ccccc1)c1ccc(Br)cc1 (stereo not given)	–	–	29.7	–	–	–
Cc1ccc(S(=O)(=O)N(CC(=O)NCC2CCCO2)Cc2cccc(C)c2)cc1 (stereo not given)	–	–	–	–	–	–
CCOC(=O)C[C@H]1c2cc(F)ccc2S(=O)(=O)N1Cc1ccc(OC)cc1	–	–	–	–	–	–
COc1ccc(C(=O)C2CCCN(Cc3nc4ccccc4nc3C)C2)cc1OC (stereo not given)	–	–	–	–	–	–
C=CCOc1c(Br)cc(/C=C2/C(=O)ON=C2C)cc1OC	–	–	–	–	–	–
Cc1nn(CC(=O)NCCCc2ccccc2)c(=O)c2cccn12	–	–	–	–	–	–
Cc1cccc(NC(=O)COC(=O)CCc2c[nH]c3ccccc23)c1C	–	–	–	22	–	–
O=C(COC(=O)c1ccccc1NS(=O)(=O)c1ccc(Cl)cc1)NCc1ccccc1	–	–	–	21.3	–	–
Cc1c(Br)cc(C(=O)NCc2ccco2)c(C)c1C	–	–	–	–	–	–
CC(C)n1c(C(F)(F)F)nc2cc(C(=O)N3CCCCC3)ccc21	–	–	30	–	–	–
CN(C)S(=O)(=O)c1cccc(CSCc2cccc(S(=O)(=O)N(C)C)c2)c1	–	–	–	–	41	–
O=C(NCc1ccccc1)c1cc(C2COCCN2C(=O)C2CC2)on1 (stereo not given)	–	–	–	–	–	–
CC(=O)NC(C)(CC(=O)c1ccccc1)c1ccccc1 (stereo not given)	–	–	–	–	–	–
CCOc1ccc(CC(C(=O)NN)C(=O)NN)cc1CN(C)C	–	–	–	19.2	–	–
O=C(c1c(F)cccc1F)N1CCCC(c2nc(-c3ccc(Cl)cc3)no2)C1 (stereo not given)	–	–	–	–	28	–
Cc1[nH]c2ccccc2c1/C=N/NC(=O)c1cc(-c2ccncc2)nc2ccccc12	–	–	–	–	–	31
O=C(O)c1ccc(O)cc1O	–	–	–	–	–	–
